Results published in the EternaBench riboswitch data.

How the values were obtained:
MS2 coat protein [1] = test: apparent Kd, MS2 coat protein; higher = weaker binding; RNA-MaP array; theophylline 2 mM where present
Procedure, shortened: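 The titrant was SNAP-549-labelled MS2 coat protein, run from 0.7 or 1.5 nM in doubling steps to 3 µM. It was applied to designs transcribed by stalled E. coli RNA polymerase on Illumina sequencing-chip clusters, without ligand first and then with constant ligand, in 100 mM Tris-HCl pH 7.5, 80 mM KCl, 4 mM MgCl2, BSA, DTT, yeast tRNA and Tween-20. The apparent Kd is the median of filtered per-cluster binding-curve fits, with green signal normalised to red-channel RNA signal and control-cluster median Fmax.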

MS2 coat protein [2] = test: apparent Kd, MS2 coat protein; higher = weaker binding; RNA-MaP array
Procedure, shortened: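 Apparent Kd is the median of per-cluster binding-curve fits for designed RNAs transcribed from sequenced DNA templates on an Illumina sequencing chip. The RNAs were incubated at room temperature with fluorescently labeled MS2 coat protein at 1.5 nM to 3 μM, with or without input ligand, and designs measured on fewer than 10 clusters were excluded.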

[3] = designed as: OFF switch for theophylline, no ligand
[4] = ligand present: theophylline, designed as: OFF switch for theophylline
[5] = designed as: ON switch for theophylline, no ligand
[6] = ligand present: theophylline, designed as: ON switch for theophylline
[7] = designed as: OFF switch for flavin mononucleotide, no ligand
[8] = ligand present: flavin mononucleotide, designed as: OFF switch for flavin mononucleotide
[9] = designed as: ON switch for flavin mononucleotide, no ligand
[10] = ligand present: flavin mononucleotide, designed as: ON switch for flavin mononucleotide

For “ACAUCCAGGUUAAUCGUGGGCAUGGUCGAUACCAGUAUUUUAAUCUACCCUUGGCAGCGACAUGAGGAUCACCCAUGUGCGAUGA”, the “apparent Kd” value (MS2 coat protein [1]; [3]) was 24.6 nM and the “apparent Kd” value (MS2 coat protein [1]; [4]) was 36.3 nM.

With “AGAAUAACACAUGAGGAUCACCCAUGUGAUACCAGCUAGGAAACUAGCCCUUGGCAGCACAUAAUCCUCAUGAAUGUGCUGAAUA” the “apparent Kd” value (MS2 coat protein [1]; [3]) was 70.4 nM and the “apparent Kd” value (MS2 coat protein [1]; [4]) was 60.6 nM.

For “GGUGGUGUGACGGAUACCAGCCACCGCGGCAACGCAACAUGAGGAUCACCCAUGUUGGGUGGCCCUUGGCAGCUGUCGUGCGGCG”, the “apparent Kd” value (MS2 coat protein [1]; [5]) was 96.5 nM and the “apparent Kd” value (MS2 coat protein [1]; [6]) was 84.7 nM.

In the case of “ACAUGAGGAUCACCCAUGUCAAGGCACGAUACCAGCUGAUCCCGUGGCCCUUGGCAGCGUCACGUUUGGUCCCGCGGAUGACACG”, the “apparent Kd” value (MS2 coat protein [1]; [5]) was 89 nM and the “apparent Kd” value (MS2 coat protein [1]; [6]) was 95.8 nM.

“CAAUACGUAACUGAUACCAGUGUACUGACAUGAGGAUCACCCAUGUUGGGUUUUGUUGUACACCCUUGGCAGCAGAAUCGUAUUG” was tested, and the “apparent Kd” value (MS2 coat protein [1]; [3]) was 70.1 nM and the “apparent Kd” value (MS2 coat protein [1]; [4]) was 93.7 nM.

In the case of “AUUUUCAUGGUCAUAUAUAUAUCUUCAGAUACCAGACUAUAUUAAGUCCCUUGGCAGCUGUUACAUGAGGAUCACCCAUGUUAUA”, the “apparent Kd” value (MS2 coat protein [1]; [3]) was 127 nM and the “apparent Kd” value (MS2 coat protein [1]; [4]) was 36.2 nM.

“UUUACAUGAGGAUCACCCAUGUGCCAUGAUACCAGACAUGAAAAUGUCCCUUGGCAGCAUGAAUAAUCCUCGUCGGGAAACCGAC” was tested, and the “apparent Kd” value (MS2 coat protein [1]; [5]) was 140 nM and the “apparent Kd” value (MS2 coat protein [1]; [6]) was 544 nM.

With “CGAUACGUAACUGAUACCAGUGUACUGACAUGAGGAUCACCCAUGUUGGGUUUUGUUGUACACCCUUGGCAGCAGAAUCGUAUCG” the “apparent Kd” value (MS2 coat protein [1]; [3]) was 67.5 nM and the “apparent Kd” value (MS2 coat protein [1]; [4]) was 96.1 nM.

With “UGAACAUGAGGAUCACCCAUGUAGUCAGAUACCAGACACUGCAUGGUCCCUUGGCAGCUGAAGAGCGUUUGCCAAAUAACGUUCA” the “apparent Kd” value (MS2 coat protein [1]; [5]) was 162 nM and the “apparent Kd” value (MS2 coat protein [1]; [6]) was 567 nM.

With “AGCCUCAUACAUGAGGAUCACCCAUGUGAUACCAGUCAGGAAACUGACCCUUGGCAGCGCAUGAGGAUCACCCAUGCGCGAGGCA” the “apparent Kd” value (MS2 coat protein [1]; [3]) was 59.7 nM and the “apparent Kd” value (MS2 coat protein [1]; [4]) was 113 nM.

For “GCUGUAAGUGCAGAUACCAGCAAGUGAGGUUUCAUAUGACAUGAGGAUCACCCAUGUAUCUGCCCUUGGCAGCUGCACUUACAGC”, the “apparent Kd” value (MS2 coat protein [1]; [5]) was 21.4 nM and the “apparent Kd” value (MS2 coat protein [1]; [6]) was 15.2 nM.

In the case of “GGUGGAGGCGUGGGACUUGUCUGAACGGAUACCAGCCACAUCACGGGCCCUUGGCAGCUGUACAUGAGGAUCACCCAUGUCGGUC”, the “apparent Kd” value (MS2 coat protein [1]; [3]) was 32.3 nM and the “apparent Kd” value (MS2 coat protein [1]; [4]) was 93.7 nM.

For “AUCGUACCUGAUGAUACCAGCAUGUGCUCGUAACAUGAGGAUCACCCAUGUGAUCAGUAAUGCCCUUGGCAGCAUGAUCGGUACA”, the “apparent Kd” value (MS2 coat protein [1]; [5]) was 57.9 nM and the “apparent Kd” value (MS2 coat protein [1]; [6]) was 14.3 nM.

In the case of “AACAUGAGGAUCACCCAUGUAUUGGGUGAUACCAGCCUGAAUAAUGGCCCUUGGCAGCACCACGCUAACUUUAUGUCUGCGAACC”, the “apparent Kd” value (MS2 coat protein [1]; [5]) was 92.2 nM and the “apparent Kd” value (MS2 coat protein [1]; [6]) was 162 nM.

In the case of “CCGAACAUGAGGAUCACCCAUGUUAGGGAUACCAGCCCAGACAUGGGCCCUUGGCAGCUCUAUAGCUGACGAAAGUCAGCAUCGG”, the “apparent Kd” value (MS2 coat protein [1]; [5]) was 58.5 nM and the “apparent Kd” value (MS2 coat protein [1]; [6]) was 30.5 nM.

For “GAGCUGAUGUAGAAAUUUUAUUUCUGAGAUACCAGUACAGAAAUGUACCCUUGGCAGCUCAGUUUUACAUGAGGAUCACCCAUGU”, the “apparent Kd” value (MS2 coat protein [1]; [3]) was 12.2 nM and the “apparent Kd” value (MS2 coat protein [1]; [4]) was 15 nM.

In the case of “UGACAUUGCUGCGAUACCAGACAUGAGGAUCACCCAUGUGCCAAAUAAACGUACAUAAAUGUCCCUUGGCAGCGCAGCAAUGUCU”, the “apparent Kd” value (MS2 coat protein [1]; [3]) was 64.4 nM and the “apparent Kd” value (MS2 coat protein [1]; [4]) was 752 nM.

For “AGUAUACAUUCUGAUACCAGAGACAUGAGGAUCACCCAUGUCCGAUCGUCCUGCCUCAGACUCCCUUGGCAGCAGGAUAUGUGCU”, the “apparent Kd” value (MS2 coat protein [1]; [3]) was 16.2 nM and the “apparent Kd” value (MS2 coat protein [1]; [4]) was 27.6 nM.

With “AGUACACGAACGGAUACCAGCCGGACAUGAGGAUCACCCAUGUCCUACCUCUGUUCGGUUGGCCCUUGGCAGCCGUUCGUGUACA” the “apparent Kd” value (MS2 coat protein [1]; [5]) was 117 nM and the “apparent Kd” value (MS2 coat protein [1]; [6]) was 88.3 nM.

With “AUUAAAAGUUGUGAUACCAGACGAACAUGAGGAUCACCCAUGUAACUUUUAGGUGUUGUAGUCCCUUGGCAGCACUAUGUAGUUA” the “apparent Kd” value (MS2 coat protein [1]; [5]) was 43.6 nM and the “apparent Kd” value (MS2 coat protein [1]; [6]) was 38.2 nM.

In the case of “GAUCUGUCGGGUGAUACCAGCCUCGGCACAUCUCGUGCCGAACAUGAGGAUCACCCAUGUGGCCCUUGGCAGCACAUGACAAAUC”, the “apparent Kd” value (MS2 coat protein [1]; [5]) was 362 nM and the “apparent Kd” value (MS2 coat protein [1]; [6]) was 55.1 nM.

For “AAUAAGAAAGGAUAUACAGAGGAUAAACUAAUAAAUAAAGGACAUGAGGAUCACCCAUGUAGAAGGUUCAAAAU”, the “apparent Kd” value (MS2 coat protein [2]; [7]) was 11.9 nM and the “apparent Kd” value (MS2 coat protein [2]; [8]) was 11.7 nM.

In the case of “CGAACAUGAGGAUCACCCAUGUGUUUCCUUGGUAGACGACAUAGAAGGGCCGUAAAUUACAGCGGGCAGGAUAUAUGACUUAAG”, the “apparent Kd” value (MS2 coat protein [2]; [7]) was 164 nM and the “apparent Kd” value (MS2 coat protein [2]; [8]) was 137 nM.

For “GCAAUACAUGAGGAUCACCCAUGUUUUAGAUACGAAGGAUAUGUGUAAGCGUACUAAUGUACAGAAGGUCGGAUUU”, the “apparent Kd” value (MS2 coat protein [2]; [9]) was 13.1 nM and the “apparent Kd” value (MS2 coat protein [2]; [10]) was 9.26 nM.

“AGUGCUACGUGUAAUCAAAGAGAACCAGAUACCAGAUUAGCAUACAUCCCUUGGCAGCUGCAUACAUGAGGAUCACCCAUGUCAG” was tested, and the “apparent Kd” value (MS2 coat protein [2]; [3]) was 37.2 nM and the “apparent Kd” value (MS2 coat protein [2]; [4]) was 39.1 nM.

For “GGCGGGAGAAUAGGAUAUUCCGGUAAUCGACAUGAGGAUCACCCAUGUACCGUUCAACCGAUACCGAAGAAGGAUUAUAAGCCU”, the “apparent Kd” value (MS2 coat protein [2]; [9]) was 16.6 nM and the “apparent Kd” value (MS2 coat protein [2]; [10]) was 13.8 nM.
